Holding throughout (assay type): functional
The species entered for one experiment is Oryctolagus cuniculus. Nature of the experiment: Compound was tested for the muscle-relaxing activity in rabbits. In a few lines:
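Muscle electrical activity during contraction was recorded and pulses were counted. A 5 s extension was repeated every 1 min. Once pulse counts were constant (control value), the substance was given iv, and post-dose pulses were related to that value. Four to six animals were used per dose. ED50 was the dose halving muscle activity from the initial value.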

For experiment [1], the species on record is Rattus norvegicus. The experiment is described as follows: Compound was tested or the anti-tryptamine activity in rats. In a few lines: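 Rats were challenged with tryptamine hydrochloride (16 mg/kg iv), with test substances given ip 30 min beforehand. Activity was scored as absence of clonic front paw movements over a 5 min observation after tryptamine. ED50 was the dose preventing the symptom in half the animals, determined by Probit analysis.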

Experiment [2] is filed under the species Rattus norvegicus. The experiment is described as follows: Compound was tested or the anti-tryptamine activity in rats relative with respect to clozapine. The gist of the method: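 Rats dosed ip 30 min before tryptamine hydrochloride 16 mg/kg iv. Effect means front paw clonic movements absent over 5 min observation after tryptamine. ED50 is the dose preventing the symptom in half the animals (Probit analysis); relative activity referenced to clozapine.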

Experiment [3] is filed under the species Mus musculus. The experiment is described as follows: Anticholinergic activity in mice. The gist of the method:
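Groups of 10 female NMRI mice received a lethal dose of physostigmine (0.825 mg/kg sc). Test substances were given orally 30 min before the physostigmine.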

The species entered for experiment [4] is Mus musculus. Nature of the experiment: Sedative activity relative with respect to clozapine.
Experiment [5] is filed under the species Mus musculus. The experiment is described as follows: Anticholinergic activity relative with respect to clozapine.
The species entered for experiment [6] is Mus musculus. Nature of the experiment: Sedative activity in mice.

The record followed here is ChEMBL document CHEMBL1123227, “Tricyclic epines. Novel (E)- and (Z)-11H-dibenz[b,e]azepines as potential central nervous system agents. Variation of the basic side chain” (1986).

What is called ED50 is the dose at which the effect has come halfway, by size or by number of responders. In the case of `CN1CCN(C2=Nc3ccccc3C(=CC#N)c3ccccc32)CC1`, the ED50 in the experiment listed under Oryctolagus cuniculus worked out at 0.059 mg/kg; in the experiment filed under Rattus norvegicus [1], 30 mg/kg. For the same compound, the Relative activity in the experiment filed under Rattus norvegicus [2] was 0.17.

`C[N+]1([O-])CCN(C2=Nc3ccccc3C(=CC#N)c3ccccc32)CC1`: the 50% effect level in the experiment listed under Mus musculus [3] (ED50) was put at a dose of 15.9 mg/kg. The Relative activity in the experiment listed under Mus musculus [4] is listed as 0.33; in the experiment listed under Mus musculus [5], 0.89.

On to `CCN1CCN(C2=Nc3ccccc3C(=CC#N)c3ccccc32)CC1`, for which the ED50 is roughly 0.32 mg/kg in the experiment listed under Oryctolagus cuniculus and 6.6 mg/kg in the experiment filed under Rattus norvegicus [1]. The compound further came in with a Relative activity in the experiment listed under Rattus norvegicus [2] of 0.76.

As for `CCN1CCCC1CNC1=Nc2ccccc2/C(=C/C#N)c2ccccc21` (centres undefined), the ED50 in the experiment filed under Mus musculus [3] was greater than 100 mg/kg; in the experiment listed under Mus musculus [6] it was 17.2 mg/kg. Besides, the Relative activity is given as 0.28 in the experiment filed under Mus musculus [4] and less than 0.14 in the experiment listed under Mus musculus [5].

Take `N#C/C=C1/c2ccccc2N=C(NCCN)c2ccccc21`: the ED50 in the experiment listed under Mus musculus [3] and in the experiment filed under Mus musculus [6] was greater than 100 mg/kg in each case. Besides, the Relative activity in the experiment listed under Mus musculus [4] is given as less than 0.04; in the experiment listed under Mus musculus [5], less than 0.14.

For the compound `Cc1ccc2c(c1)/C(=C/C#N)c1ccccc1C(N1CCN(C)CC1)=N2`, the results for the ED50 in the experiment listed under Oryctolagus cuniculus and in the experiment filed under Rattus norvegicus [1] were roughly 0.1 mg/kg and roughly 21 mg/kg, respectively. This compound came in with a Relative activity in the experiment filed under Rattus norvegicus [2] of 0.23.

As to `N#C/C=C1/c2ccccc2N=C(N2CCN(CCO)CC2)c2ccccc21`, the ED50 in the experiment listed under Mus musculus [3] was roughly 68.1 mg/kg; in the experiment listed under Mus musculus [6], 14.6 mg/kg. Also, the values for the Relative activity in the experiment listed under Mus musculus [4] and in the experiment listed under Mus musculus [5] were 0.32 and 0.21, respectively.

Take `CN1CCC(OC2=Nc3ccccc3/C(=C/C#N)c3ccccc32)CC1`: the ED50 in the experiment listed under Mus musculus [3] and in the experiment filed under Mus musculus [6] was greater than 21.5 mg/kg in each case. The Relative activity in the experiment filed under Mus musculus [4] is listed as less than 0.22; in the experiment filed under Mus musculus [5] it was less than 0.66.

Regarding `N#C/C=C1/c2ccccc2N=C(N2CCOC(CO)C2)c2ccccc21` (centres undefined), the values for the ED50 in the experiment listed under Mus musculus [3] and in the experiment listed under Mus musculus [6] were roughly 46.4 mg/kg and greater than 46.4 mg/kg, respectively. In addition, the Relative activity in the experiment listed under Mus musculus [4] is less than 0.1; in the experiment listed under Mus musculus [5], 0.3.

For the compound `N#C/C=C1/c2ccccc2N=C(N2CCNCC2)c2ccccc21`, the ED50 in the experiment listed under Mus musculus [3] was 21.3 mg/kg; in the experiment listed under Mus musculus [6] it was 30.6 mg/kg. Moreover, the Relative activity in the experiment listed under Mus musculus [4] was determined as 0.15; in the experiment listed under Mus musculus [5] it was 0.66.

In the case of `N#C/C=C1/c2ccccc2N=C(NCCN2CCOCC2)c2ccccc21`, the ED50 in the experiment listed under Mus musculus [3] is greater than 100 mg/kg; in the experiment listed under Mus musculus [6], 8.12 mg/kg. Besides, the Relative activity in the experiment listed under Mus musculus [4] was 0.58; in the experiment filed under Mus musculus [5] it was less than 0.14.

For the compound `CN(C)CCN(C)C1=Nc2ccccc2/C(=C/C#N)c2ccccc21`, the ED50 in the experiment listed under Mus musculus [3] was roughly 31.6 mg/kg; in the experiment listed under Mus musculus [6] it was roughly 14.7 mg/kg. Also, the values for the Relative activity in the experiment filed under Mus musculus [4] and in the experiment listed under Mus musculus [5] were 0.32 and 0.45, respectively.

Consider `CN1CCCCC1COC1=Nc2ccccc2/C(=C/C#N)c2ccccc21` (centres undefined), for which the ED50 in the experiment listed under Mus musculus [3] is roughly 68.1 mg/kg; in the experiment filed under Mus musculus [6], 43.6 mg/kg. In addition, the Relative activity in the experiment listed under Mus musculus [4] was found to be 0.11; in the experiment filed under Mus musculus [5], 0.21.

As for `N#C/C=C1/c2ccccc2N=C(N2CCOCC2)c2ccccc21`, the ED50 in the experiment filed under Mus musculus [3] and in the experiment filed under Mus musculus [6] was greater than 100 mg/kg each time. Further, the results for the Relative activity in the experiment listed under Mus musculus [4] and in the experiment filed under Mus musculus [5] were less than 0.04 and less than 0.14, respectively.

Regarding `CN1CCN(C2=Nc3ccc(Cl)cc3/C(=C/C#N)c3ccccc32)CC1`, the values for the ED50 in the experiment filed under Mus musculus [3] and in the experiment filed under Mus musculus [6] were 16.1 mg/kg and 25.6 mg/kg, respectively. The Relative activity in the experiment filed under Mus musculus [4] is 0.19; in the experiment listed under Mus musculus [5], 0.88.

For `N#C/C=C1/c2ccccc2N=C(N2CCC(O)CC2)c2ccccc21`, the values for the ED50 in the experiment listed under Mus musculus [3] and in the experiment filed under Mus musculus [6] were greater than 100 mg/kg and greater than 46.4 mg/kg, respectively. The Relative activity in the experiment filed under Mus musculus [4] is recorded as less than 0.1; in the experiment filed under Mus musculus [5], less than 0.14.

For `Cc1ccc2c(c1)N=C(N1CC[N+](C)([O-])CC1)c1ccccc1/C2=C/C#N`, the 50% effective dose (ED50) in the experiment filed under Mus musculus [3] was determined as 31 mg/kg; in the experiment listed under Mus musculus [6], 2.66 mg/kg. The Relative activity in the experiment filed under Mus musculus [4] worked out at 1.78; in the experiment listed under Mus musculus [5], 0.45.

As for `C[N+]1([O-])CCN(C2=Nc3ccccc3/C(=C/C#N)c3ccccc32)CC1`, the ED50 in the experiment filed under Mus musculus [3] is roughly 100 mg/kg. In addition, the Relative activity was 0.26 in the experiment filed under Mus musculus [4] and 0.14 in the experiment listed under Mus musculus [5].

Take `Cc1ccc2c(c1)N=C(N1CCN(CCN3CCOC3=O)CC1)c1ccccc1/C2=C\C#N`: the ED50 was greater than 46.4 mg/kg in the experiment filed under Mus musculus [3] and 9.56 mg/kg in the experiment listed under Mus musculus [6]. For the same compound, the Relative activity is recorded as 0.5 in the experiment filed under Mus musculus [4] and less than 0.3 in the experiment filed under Mus musculus [5].

As for `CC1CCN(C2=Nc3ccccc3/C(=C/C#N)c3ccccc32)CC1`, the results for the ED50 in the experiment filed under Mus musculus [3] and in the experiment listed under Mus musculus [6] were greater than 46.4 mg/kg and roughly 68.1 mg/kg, respectively. For the same compound, the Relative activity is on record as 0.07 in the experiment listed under Mus musculus [4] and less than 0.3 in the experiment listed under Mus musculus [5].

In the case of `CC1CN(C2=Nc3ccccc3/C(=C/C#N)c3ccccc32)CCN1C` (centres undefined), the ED50 in the experiment filed under Mus musculus [3] came out at 7.68 mg/kg; in the experiment filed under Mus musculus [6], 8.08 mg/kg. The Relative activity in the experiment listed under Mus musculus [4] is given as 0.59; in the experiment listed under Mus musculus [5] it was 1.84.
